The source of these data is ChEMBL document CHEMBL3877249, “Novel 2-aryl-4-(4'-hydroxyphenyl)-5H-indeno[1,2-b]pyridines as potent DNA non-intercalative topoisomerase catalytic inhibitors” (Eur J Med Chem, 2017).

Test [1] in a line: Antiproliferative activity against human HCT15 cells after 72 hrs by CCK8 assay. The conditions noted are these: HCT-15, 72 h. In kind it is functional, cell-based. A digest of the protocol: (§1)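 Cells seeded at 2–4 × 10^4 per well, grown overnight in medium with 10% FBS at 37 °C and 5% CO2. After 4 h FBS starvation they were exposed to graded compound concentrations for 72 h. CCK-8 was added for a further 4 h and absorbance read at 450 nm. IC50 came from a four-parameter logistic fit.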
On the technique in general: Tetrazolium assays rely on reduction of a dye to a coloured formazan, in cell work by metabolically active cells.

A short description of test [2]: Antiproliferative activity against human DU145 cells after 72 hrs by CCK8 assay. Type of test: functional, cell-based. The conditions noted are these: DU-145, 72 h. A digest of the protocol:
as §1

A short description of test [3]: Antiproliferative activity against human HeLa cells after 72 hrs by CCK8 assay. In kind it is functional, cell-based. The procedure, abridged: as §1
Test [4] can be described thus: Antiproliferative activity against HEK293 cells after 72 hrs by CCK8 assay. Type of test: cell-based. The conditions noted are these: Homo sapiens, HEK293, 72 h. A digest of the protocol: as §1
Test [5] in a line: Antiproliferative activity against human T47D cells after 72 hrs by CCK8 assay. In kind it is functional, cell-based. The procedure, abridged: as §1
Test [6] can be described thus: Antiproliferative activity against HFL1 cells after 72 hrs by CCK8 assay. Type of test: cell-based. The settings on record: Homo sapiens, HFL1, 72 h. A digest of the protocol:
as §1

The target of test [7] is T1, DNA topoisomerase 1 (Homo sapiens) (UniProt P11387).
T1 sequence (whole entry): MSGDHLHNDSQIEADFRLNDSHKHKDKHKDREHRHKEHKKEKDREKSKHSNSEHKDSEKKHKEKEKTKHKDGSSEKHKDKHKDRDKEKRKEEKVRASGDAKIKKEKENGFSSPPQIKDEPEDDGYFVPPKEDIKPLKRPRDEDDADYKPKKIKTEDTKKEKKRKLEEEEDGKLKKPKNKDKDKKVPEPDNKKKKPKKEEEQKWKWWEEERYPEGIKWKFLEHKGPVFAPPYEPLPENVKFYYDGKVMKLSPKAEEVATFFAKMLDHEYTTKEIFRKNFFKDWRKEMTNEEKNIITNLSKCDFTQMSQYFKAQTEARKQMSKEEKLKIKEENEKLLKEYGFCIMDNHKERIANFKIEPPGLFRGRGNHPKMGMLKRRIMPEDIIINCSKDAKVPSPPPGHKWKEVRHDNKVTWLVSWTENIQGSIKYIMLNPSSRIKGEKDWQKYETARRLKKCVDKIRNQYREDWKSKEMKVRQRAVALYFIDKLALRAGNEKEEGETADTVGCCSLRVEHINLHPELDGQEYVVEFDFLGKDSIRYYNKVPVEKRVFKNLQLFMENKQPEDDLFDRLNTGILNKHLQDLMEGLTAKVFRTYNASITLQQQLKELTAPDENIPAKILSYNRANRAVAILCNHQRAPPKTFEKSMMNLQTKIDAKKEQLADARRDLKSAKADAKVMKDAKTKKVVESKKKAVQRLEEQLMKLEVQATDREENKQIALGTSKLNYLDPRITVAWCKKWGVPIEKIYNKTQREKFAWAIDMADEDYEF
In words: Poison activity at human DNA topoisomerase-1 assessed as DNA intercalation by measuring DNA unwinding using pHOT1 DNA as substrate after 30 mins by ethidium bromide staining based agarose gel electrophoresis.

In test [8] the target is DNA topoisomerase 2-alpha (Homo sapiens) (UniProt P11388). Briefly: Inhibition of human DNA topoisomerase-2alpha ATPase activity at 300 uM using supercoiled pBR322 DNA as substrate after 1 hr by malachite green dye based assay relative to control. A digest of the protocol:
(§2)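 Topo IIα ATPase: 4 units of enzyme with 100 ng supercoiled pBR322 and 250 µM ATP in 10 mM Tris-HCl pH 7.9, 50 mM NaCl, 50 mM KCl, 5 mM MgCl2, 0.1 mM EDTA, 15 µg/mL BSA at 37 °C for 1 h. Malachite green reagent was then added for 30 min at room temperature, and released phosphate was read at 620 nm.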

The target is the same in test [9]. Briefly: Inhibition of human DNA topoisomerase-2alpha ATPase activity at 400 uM using supercoiled pBR322 DNA as substrate after 1 hr by malachite green dye based assay relative to control. A digest of the protocol: as §2
Test [10] shares this target. Briefly: Inhibition of human DNA topoisomerase-2alpha ATPase activity at 200 uM using supercoiled pBR322 DNA as substrate after 1 hr by malachite green dye based assay relative to control. The procedure, abridged: as §2
Test [11] shares this target. In words: Inhibition of human DNA topoisomerase-2alpha at 100 uM using supercoiled pBR322 DNA as substrate after 30 mins by ethidium bromide staining based agarose gel electrophoresis relative to control. A digest of the protocol:
(§3)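 Human topo IIα, 1 unit set by full relaxation of pBR322, with 100 ng pBR322 for 30 min in 10 mM Tris-HCl pH 7.9, 50 mM NaCl, 5 mM MgCl2, 1 mM EDTA and BSA. Stop was with EDTA. Screening was at 100 µM, with retest at 20 µM if inhibition exceeded 30%. Gel was 1% agarose at 25 V for 4 h in TAE, stained with ethidium bromide. Mean ± S.D. from three experiments in triplicate.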

Test [12] is filed under the species Homo sapiens. Briefly: Inhibition of DNA topoisomerase catalytic activity in human T47D nuclear extract at 20 uM using supercoiled pBR322 DNA as substrate after 24 hrs by ethidium bromide staining based agarose gel electrophoresis relative to control. A digest of the protocol:
(§4)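 T47D cells at 5 × 10^5 per 60 mm dish were grown to 80% confluence, washed with FBS-free medium and treated 24 h. Nuclear extracts were prepared in HEPES/MgCl2/KCl/DTT/NP40 buffer, then extracted with NaCl buffer. The amount of extract that fully relaxes 100 ng pBR322 at 37 °C in 20 min was set as the unit. Products were run on agarose in TAE and stained with ethidium bromide (0.5 µg/mL).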

Test [13] concerns the target T1, DNA topoisomerase 1 (Homo sapiens). Briefly: Inhibition of human DNA topoisomerase-1 at 100 uM using supercoiled pBR322 DNA as substrate after 30 mins by ethidium bromide staining based agarose gel electrophoresis relative to control. A digest of the protocol:
(§5)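 Recombinant human topo I, 1 unit (the amount that fully relaxes supercoiled pBR322), with 100 ng pBR322 DNA at 37 °C for 30 min in 10 mM Tris-HCl pH 7.9, 150 mM NaCl, 0.1% BSA. Compounds were screened at 100 µM, and those above 30% inhibition were retested at 20 µM. Products ran on 1% agarose at 15 V for 7 h in TAE with ethidium bromide staining. Mean ± S.D. from three experiments in triplicate.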

For test [14], the species on record is Homo sapiens. Briefly: Inhibition of DNA topoisomerase catalytic activity in human T47D nuclear extract at 50 uM using supercoiled pBR322 DNA as substrate after 24 hrs by ethidium bromide staining based agarose gel electrophoresis relative to control. A digest of the protocol: as §4
Test [15] has as its target T1, DNA topoisomerase 1 (Homo sapiens). Briefly: Inhibition of human DNA topoisomerase-1 at 20 uM using supercoiled pBR322 DNA as substrate after 30 mins by ethidium bromide staining based agarose gel electrophoresis relative to control. The procedure, abridged:
as §5

The target of test [16] is DNA topoisomerase 2-alpha (Homo sapiens) (UniProt P11388). In words: Inhibition of human DNA topoisomerase-2alpha at 500 uM using supercoiled pBR322 DNA as substrate after 20 mins by ethidium bromide staining based agarose gel electrophoresis relative to control.
Sequence of DNA topoisomerase 2-alpha (Homo sapiens) (P11388 whole entry): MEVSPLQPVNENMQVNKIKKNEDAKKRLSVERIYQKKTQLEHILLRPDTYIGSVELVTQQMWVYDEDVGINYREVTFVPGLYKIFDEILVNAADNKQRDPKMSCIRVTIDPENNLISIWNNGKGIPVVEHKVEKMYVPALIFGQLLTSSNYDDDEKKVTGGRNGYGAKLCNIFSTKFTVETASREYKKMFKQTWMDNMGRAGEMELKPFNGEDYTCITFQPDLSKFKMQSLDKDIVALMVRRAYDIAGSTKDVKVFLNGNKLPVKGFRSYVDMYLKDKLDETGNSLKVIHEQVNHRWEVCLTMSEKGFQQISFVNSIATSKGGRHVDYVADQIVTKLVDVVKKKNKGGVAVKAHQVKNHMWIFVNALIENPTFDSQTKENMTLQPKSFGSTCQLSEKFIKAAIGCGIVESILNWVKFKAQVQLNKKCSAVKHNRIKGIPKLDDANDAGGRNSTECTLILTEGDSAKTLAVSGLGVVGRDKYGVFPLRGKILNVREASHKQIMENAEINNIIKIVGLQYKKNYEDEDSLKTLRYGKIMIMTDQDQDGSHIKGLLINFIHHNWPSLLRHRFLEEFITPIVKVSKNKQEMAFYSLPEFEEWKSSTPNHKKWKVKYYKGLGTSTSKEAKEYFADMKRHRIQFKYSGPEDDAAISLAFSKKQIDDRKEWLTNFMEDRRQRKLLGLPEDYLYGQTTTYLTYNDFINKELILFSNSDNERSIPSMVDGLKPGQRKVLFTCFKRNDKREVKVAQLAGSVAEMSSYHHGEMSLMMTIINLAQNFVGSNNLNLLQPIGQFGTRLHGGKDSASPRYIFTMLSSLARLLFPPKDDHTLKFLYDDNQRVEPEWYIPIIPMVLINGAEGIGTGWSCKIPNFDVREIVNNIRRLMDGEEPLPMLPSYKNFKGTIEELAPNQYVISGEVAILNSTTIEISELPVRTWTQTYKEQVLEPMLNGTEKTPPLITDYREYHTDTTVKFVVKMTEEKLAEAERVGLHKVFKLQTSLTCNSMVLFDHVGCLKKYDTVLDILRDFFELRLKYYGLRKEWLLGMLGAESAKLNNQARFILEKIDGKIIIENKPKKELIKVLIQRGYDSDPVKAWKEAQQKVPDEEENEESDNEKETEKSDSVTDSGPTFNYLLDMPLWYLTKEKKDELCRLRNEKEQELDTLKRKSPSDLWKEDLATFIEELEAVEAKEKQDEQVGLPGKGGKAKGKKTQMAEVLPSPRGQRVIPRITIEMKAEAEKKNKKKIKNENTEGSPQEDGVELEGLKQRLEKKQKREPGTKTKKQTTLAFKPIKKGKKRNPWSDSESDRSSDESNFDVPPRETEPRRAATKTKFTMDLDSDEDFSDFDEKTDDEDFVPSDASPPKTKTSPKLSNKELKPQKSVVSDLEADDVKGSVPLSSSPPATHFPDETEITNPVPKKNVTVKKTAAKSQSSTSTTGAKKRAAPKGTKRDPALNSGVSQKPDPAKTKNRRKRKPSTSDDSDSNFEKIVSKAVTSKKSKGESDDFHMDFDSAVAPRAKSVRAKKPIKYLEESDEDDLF
Test [17] has the same target. In words: Inhibition of human DNA topoisomerase-2alpha at 20 uM using supercoiled pBR322 DNA as substrate after 30 mins by ethidium bromide staining based agarose gel electrophoresis relative to control. A digest of the protocol:
as §3

Counter-ions that a name gives are not always drawn. The source made the active and inactive calls. No cut-off for these calls is given here.

The IC50 is the concentration needed to halve the response being measured. Read a low IC50 as higher potency. Turning to `COc1cccc2c1C(=O)c1c(O)c3c(c(O)c1C2=O)C[C@@](O)(C(=O)CO)C[C@@H]3O[C@H]1C[C@H](N)[C@H](O)[C@H](C)O1` [DOXORUBICIN HYDROCHLORIDE], the IC50 in test [1] was 1080 to 1230 nM; in test [2], 520 to 1000 nM; in [3], 880 to 1200 nM; in test [4] it was 4960 nM; in test [5] it was 1340 nM; in [6], 2310 nM.

For `COc1cc(NS(C)(=O)=O)ccc1Nc1c2ccccc2nc2ccccc12`, the Activity entry in test [7] was “Dose-dependent effect”.

A word on the inhibition: it is the share of the control response that was lost under treatment. On to `CO[C@@H]1[C@@H](OC(N)=O)[C@@H](O)[C@H](Oc2ccc3c(O)c(NC(=O)c4ccc(O)c(CC=C(C)C)c4)c(=O)oc3c2C)OC1(C)C`, for which the inhibition in [8] was 33.3%; in test [9], 55.9%; in [10] it was 22.7%.

In the case of `CC[C@@]1(O)C(=O)OCc2c1cc1n(c2=O)Cc2cc3ccccc3nc2-1` [CAMPTOTHECIN], the IC50 in [1] is 310 to 18900 nM; in test [2], 110 to 2090 nM; in [3] it was 400 to 7320 nM; in test [4], 830 nM; in test [5], 13700 nM; in [6], 1060 nM.

For `Oc1ccc(-c2cc(-c3ccco3)nc3c2Cc2ccccc2-3)cc1`, the inhibition stood at 95.1% in test [11]; 0% in [9]; 34.3% in the test listed under Homo sapiens [12]; 69.7% in test [13]; 97% in the test listed under Homo sapiens [14]; 53.5% in [15]. In [17], the inhibition came out at 92.2%. The IC50 in test [1] amounted to 3120 nM; in test [2] it was 3740 nM; in test [3], 3960 nM; in test [4] it was 3470 nM; in test [5], 950 nM; in test [6] it was 7990 nM. In test [16], the inhibition entry is “Active”.

As for `COc1cc([C@@H]2c3cc4c(cc3[C@@H](O[C@@H]3O[C@@H]5CO[C@@H](C)O[C@H]5[C@H](O)[C@H]3O)[C@H]3COC(=O)[C@H]23)OCO4)cc(OC)c1O` [ETOPOSIDE], the IC50 in test [1] is 1100 to 2820 nM; in test [2], 20 to 13100 nM; in test [3], 180 to 1400 nM; in test [4] it was 1740 nM; in test [6], 87600 nM. Also, the inhibition in the test listed under Homo sapiens [14] is 61.1%.
